The target in assay [1] is Phosphatidylinositol 4-kinase alpha (Homo sapiens, UniProt P42356). In words: Inhibition of PIK4CA in human HeLa cells lysate at 10 uM pre incubated for 15 mins followed by ATP acyl phosphate probe addition and measured after 10 mins by LC-MS/MS analysis relative to control. The assay is classed as subcellular. The following applies: time 25.0 min.
Assay [2] has as its target Mitogen-activated protein kinase kinase kinase 1 (Homo sapiens, UniProt Q13233). In words: Inhibition of MAP3K1 in human HeLa cells lysate at 2 uM pre incubated for 15 mins followed by ADP acyl phosphate probe addition and measured after 10 mins by LC-MS/MS analysis relative to control. The assay is classed as subcellular. The following applies: time 25.0 min.
Assay [3] addresses Tyrosine-protein kinase Fer (Homo sapiens, UniProt P16591). In words: Inhibition of FER in human HeLa cells lysate at 2 uM pre incubated for 15 mins followed by ATP acyl phosphate probe addition and measured after 10 mins by LC-MS/MS analysis relative to control. The assay is classed as subcellular. The following applies: time 25.0 min.
Assay [4] addresses Serine/threonine-protein kinase 4 (Homo sapiens, UniProt Q13043). The assay can be described thus: Inhibition of MST1 in human HeLa cells lysate pre incubated for 15 mins followed by ADP acyl phosphate probe addition and measured after 10 mins by LC-MS/MS analysis. The assay is classed as subcellular.
Assay [5] has as its target T1, Phosphorylase b kinase gamma catalytic chain, liver/testis isoform (Homo sapiens) (UniProt P15735).
T1 sequence (whole entry): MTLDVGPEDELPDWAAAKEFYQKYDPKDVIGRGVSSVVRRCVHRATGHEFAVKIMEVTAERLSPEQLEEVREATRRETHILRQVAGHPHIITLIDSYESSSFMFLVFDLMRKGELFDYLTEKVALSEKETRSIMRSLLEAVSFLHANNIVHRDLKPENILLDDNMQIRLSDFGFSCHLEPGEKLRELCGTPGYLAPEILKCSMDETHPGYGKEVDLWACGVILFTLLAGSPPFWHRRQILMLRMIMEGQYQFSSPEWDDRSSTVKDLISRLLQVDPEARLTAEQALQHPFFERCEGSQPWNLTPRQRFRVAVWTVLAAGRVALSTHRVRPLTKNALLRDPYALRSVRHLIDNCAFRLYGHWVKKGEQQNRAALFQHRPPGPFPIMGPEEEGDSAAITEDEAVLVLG
In words: Inhibition of PHKg2 in human HeLa cells lysate at 10 uM pre incubated for 15 mins followed by ATP acyl phosphate probe addition and measured after 10 mins by LC-MS/MS analysis relative to control. The assay is classed as subcellular. The following applies: time 25.0 min.

Assay [6] addresses Phosphatidylinositol 5-phosphate 4-kinase type-2 beta (Homo sapiens) (UniProt P78356). The assay can be described thus: Inhibition of PIP5K2B in human HeLa cells lysate at 50 uM pre incubated for 15 mins followed by ATP acyl phosphate probe addition and measured after 10 mins by LC-MS/MS analysis relative to control. The assay is classed as subcellular. The following applies: time 25.0 min.

The target in a further assay is Ephrin type-B receptor 4 (Homo sapiens, UniProt P54760). The assay can be described thus: Inhibition of EphB4 in human HeLa cells lysate pre incubated for 15 mins followed by ATP acyl phosphate probe addition and measured after 10 mins by LC-MS/MS analysis. The assay is classed as subcellular.
Assay [7] deals with Ribosomal protein S6 kinase alpha-1 (Homo sapiens, UniProt Q15418). The assay can be described thus: Inhibition of RSK1 domain 2 K2 site in human HeLa cells lysate at 10 uM pre incubated for 15 mins followed by ADP acyl phosphate probe addition and measured after 10 mins by LC-MS/MS analysis relative to control. The assay is classed as subcellular. The following applies: time 25.0 min.

Assay [8] has as its target Serine/threonine-protein kinase PLK1 (Homo sapiens, UniProt P53350). The assay can be described thus: Inhibition of PLK1 splice variant in human HeLa cells lysate at 50 uM pre incubated for 15 mins followed by ADP acyl phosphate probe addition and measured after 10 mins by LC-MS/MS analysis relative to control. The following applies: time 25.0 min. The assay is classed as subcellular.

The next assay has as its target RPS6KA1/RPS6KA2/RPS6KA3 (Homo sapiens, UniProt P51812+Q15349+Q15418). The assay can be described thus: Inhibition of RSK1/RSK2/RSK3 domain 1 in human HeLa cells lysate pre incubated for 15 mins followed by ADP acyl phosphate probe addition and measured after 10 mins by LC-MS/MS analysis. The assay is classed as subcellular.
The target of assay [9] is T2, Phosphatidylinositol 5-phosphate 4-kinase type-2 alpha (Homo sapiens) (UniProt P48426).
T2 sequence (whole entry): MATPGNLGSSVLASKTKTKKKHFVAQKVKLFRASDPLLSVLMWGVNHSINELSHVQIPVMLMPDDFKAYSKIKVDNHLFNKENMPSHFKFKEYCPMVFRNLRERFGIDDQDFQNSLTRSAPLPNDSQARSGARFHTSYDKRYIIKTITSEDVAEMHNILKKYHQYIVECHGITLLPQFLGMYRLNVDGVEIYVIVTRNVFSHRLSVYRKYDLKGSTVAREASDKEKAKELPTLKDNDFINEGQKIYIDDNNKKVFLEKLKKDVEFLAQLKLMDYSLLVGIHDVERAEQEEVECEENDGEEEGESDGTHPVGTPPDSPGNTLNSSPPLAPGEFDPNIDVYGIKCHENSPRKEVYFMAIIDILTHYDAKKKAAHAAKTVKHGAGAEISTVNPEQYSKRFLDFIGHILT
The assay can be described thus: Inhibition of PIP5K2A LIP1 site in human HeLa cells lysate at 50 uM pre incubated for 15 mins followed by ADP acyl phosphate probe addition and measured after 10 mins by LC-MS/MS analysis relative to control. The assay is classed as subcellular. The following applies: time 25.0 min.

The subject of another assay is HeLa. In words: Antitumor activity against human HeLa cells xenografted in NOD/SCID mouse assessed as reduction tumor growth at 50 mg/kg, ip administered on day 7 post implantation measured after 28 days. The assay is classed as functional, organism-based. The following applies: time 21.0 day. In short, it runs like this:
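HeLa cells (5×10^5, in DMEM) were injected s.c. into the right flank of 6-week-old Nod/Scid mice on day 0. Dosing was 50 mg/kg i.p. twice daily, starting on day 1, 7 or 14 and continuing to day 28; controls received carrier. 6 mice per treated group. Tumors were measured every 2–3 days.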
(A xenograft is tissue or cells of one species grown in another, often human tumour cells in immunodeficient mice.)

Assay [10] deals with STE20-like serine/threonine-protein kinase (Homo sapiens, UniProt Q9H2G2). The assay can be described thus: Inhibition of SLK in human HeLa cells lysate at 50 uM pre incubated for 15 mins followed by ADP acyl phosphate probe addition and measured after 10 mins by LC-MS/MS analysis relative to control. The assay is classed as subcellular. The following applies: time 25.0 min.

A short description of assay [11]: Inhibition of MST4/YSK1 in human HeLa cells lysate pre incubated for 15 mins followed by ATP acyl phosphate probe addition and measured after 10 mins by LC-MS/MS analysis. The assay is classed as subcellular.
Assay [12] has as its target T3, Phosphatidylinositol 5-phosphate 4-kinase type-2 alpha (Homo sapiens, UniProt P48426).
T3 sequence (P48426 whole entry): T2 sequence (whole entry)
In words: Inhibition of PIP5K2A in human HeLa cells lysate pre incubated for 15 mins followed by ATP acyl phosphate probe addition and measured after 10 mins by LC-MS/MS analysis. The assay is classed as subcellular.

Assay [13] addresses Tyrosine-protein kinase CSK (Homo sapiens, UniProt P41240). In words: Inhibition of CSK in human HeLa cells lysate pre incubated for 15 mins followed by ADP acyl phosphate probe addition and measured after 10 mins by LC-MS/MS analysis. The assay is classed as subcellular.

Calls of active or inactive are those of the source. The calls are words filed in the database; no cut-off is given here.

Sequence of Tyrosine-protein kinase CSK (P41240 whole entry): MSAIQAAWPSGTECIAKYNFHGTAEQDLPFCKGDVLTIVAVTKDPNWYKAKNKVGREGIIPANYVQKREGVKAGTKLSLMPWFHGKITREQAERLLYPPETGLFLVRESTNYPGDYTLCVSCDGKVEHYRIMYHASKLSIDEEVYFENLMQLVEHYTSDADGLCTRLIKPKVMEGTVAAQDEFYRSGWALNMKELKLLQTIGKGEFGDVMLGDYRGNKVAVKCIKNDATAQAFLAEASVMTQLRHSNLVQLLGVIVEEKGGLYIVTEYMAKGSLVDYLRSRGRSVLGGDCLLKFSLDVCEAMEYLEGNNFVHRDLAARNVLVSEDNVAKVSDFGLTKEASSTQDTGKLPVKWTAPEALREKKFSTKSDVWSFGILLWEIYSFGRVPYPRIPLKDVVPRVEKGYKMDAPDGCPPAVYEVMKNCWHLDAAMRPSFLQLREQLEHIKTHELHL
Sequence of Tyrosine-protein kinase Fer (P16591 whole entry, looked up): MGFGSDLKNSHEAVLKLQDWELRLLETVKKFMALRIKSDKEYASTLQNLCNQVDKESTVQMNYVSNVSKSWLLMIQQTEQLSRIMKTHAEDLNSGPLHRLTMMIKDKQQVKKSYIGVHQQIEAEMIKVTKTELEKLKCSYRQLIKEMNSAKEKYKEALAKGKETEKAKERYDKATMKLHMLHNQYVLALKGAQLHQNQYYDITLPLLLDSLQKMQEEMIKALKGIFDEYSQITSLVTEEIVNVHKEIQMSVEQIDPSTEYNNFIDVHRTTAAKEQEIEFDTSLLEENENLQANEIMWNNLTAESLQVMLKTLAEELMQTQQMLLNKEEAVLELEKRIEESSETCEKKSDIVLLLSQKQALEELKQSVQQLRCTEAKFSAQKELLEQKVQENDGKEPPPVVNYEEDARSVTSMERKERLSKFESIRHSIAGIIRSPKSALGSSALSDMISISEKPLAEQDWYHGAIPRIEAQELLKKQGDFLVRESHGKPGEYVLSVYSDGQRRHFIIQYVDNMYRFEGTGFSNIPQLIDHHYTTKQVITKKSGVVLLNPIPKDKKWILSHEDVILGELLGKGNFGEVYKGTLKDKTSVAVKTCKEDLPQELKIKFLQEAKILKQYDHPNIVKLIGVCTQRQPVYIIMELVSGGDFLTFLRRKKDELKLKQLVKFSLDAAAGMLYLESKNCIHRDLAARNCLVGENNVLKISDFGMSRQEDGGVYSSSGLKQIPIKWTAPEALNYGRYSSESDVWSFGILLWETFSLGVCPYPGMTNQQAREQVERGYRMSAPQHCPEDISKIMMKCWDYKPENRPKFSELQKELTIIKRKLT
Sequence of STE20-like serine/threonine-protein kinase (Q9H2G2 whole entry, looked up): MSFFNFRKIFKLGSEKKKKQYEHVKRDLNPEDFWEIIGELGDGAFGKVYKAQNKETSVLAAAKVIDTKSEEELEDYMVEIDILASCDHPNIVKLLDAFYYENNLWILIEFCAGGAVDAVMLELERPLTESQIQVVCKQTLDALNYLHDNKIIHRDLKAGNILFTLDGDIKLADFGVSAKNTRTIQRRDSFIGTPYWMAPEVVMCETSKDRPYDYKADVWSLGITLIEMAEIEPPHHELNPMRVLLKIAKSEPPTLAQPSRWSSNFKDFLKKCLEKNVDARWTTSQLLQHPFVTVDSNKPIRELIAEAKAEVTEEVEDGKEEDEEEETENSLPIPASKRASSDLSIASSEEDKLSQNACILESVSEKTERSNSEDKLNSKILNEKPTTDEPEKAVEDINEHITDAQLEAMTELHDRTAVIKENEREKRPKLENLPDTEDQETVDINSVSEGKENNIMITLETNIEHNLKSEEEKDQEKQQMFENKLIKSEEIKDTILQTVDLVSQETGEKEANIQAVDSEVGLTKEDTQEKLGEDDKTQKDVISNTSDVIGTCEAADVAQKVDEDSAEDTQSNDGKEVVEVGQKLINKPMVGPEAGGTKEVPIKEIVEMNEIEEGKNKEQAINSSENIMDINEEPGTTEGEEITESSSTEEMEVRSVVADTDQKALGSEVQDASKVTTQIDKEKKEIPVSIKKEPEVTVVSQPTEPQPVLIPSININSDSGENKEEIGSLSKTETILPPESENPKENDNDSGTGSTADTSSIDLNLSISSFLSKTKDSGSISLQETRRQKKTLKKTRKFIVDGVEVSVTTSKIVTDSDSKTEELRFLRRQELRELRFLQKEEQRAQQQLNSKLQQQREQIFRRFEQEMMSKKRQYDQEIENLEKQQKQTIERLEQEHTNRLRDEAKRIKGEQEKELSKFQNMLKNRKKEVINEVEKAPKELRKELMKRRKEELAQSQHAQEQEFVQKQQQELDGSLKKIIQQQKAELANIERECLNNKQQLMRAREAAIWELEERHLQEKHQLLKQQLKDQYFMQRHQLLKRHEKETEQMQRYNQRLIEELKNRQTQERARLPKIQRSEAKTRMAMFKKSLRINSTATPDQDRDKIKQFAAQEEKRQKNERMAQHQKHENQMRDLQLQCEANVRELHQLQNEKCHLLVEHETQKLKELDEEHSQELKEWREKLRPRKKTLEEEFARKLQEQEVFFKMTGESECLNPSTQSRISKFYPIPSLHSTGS
Sequence of Ribosomal protein S6 kinase alpha-1 (Q15418 whole entry, the tested form may be a part): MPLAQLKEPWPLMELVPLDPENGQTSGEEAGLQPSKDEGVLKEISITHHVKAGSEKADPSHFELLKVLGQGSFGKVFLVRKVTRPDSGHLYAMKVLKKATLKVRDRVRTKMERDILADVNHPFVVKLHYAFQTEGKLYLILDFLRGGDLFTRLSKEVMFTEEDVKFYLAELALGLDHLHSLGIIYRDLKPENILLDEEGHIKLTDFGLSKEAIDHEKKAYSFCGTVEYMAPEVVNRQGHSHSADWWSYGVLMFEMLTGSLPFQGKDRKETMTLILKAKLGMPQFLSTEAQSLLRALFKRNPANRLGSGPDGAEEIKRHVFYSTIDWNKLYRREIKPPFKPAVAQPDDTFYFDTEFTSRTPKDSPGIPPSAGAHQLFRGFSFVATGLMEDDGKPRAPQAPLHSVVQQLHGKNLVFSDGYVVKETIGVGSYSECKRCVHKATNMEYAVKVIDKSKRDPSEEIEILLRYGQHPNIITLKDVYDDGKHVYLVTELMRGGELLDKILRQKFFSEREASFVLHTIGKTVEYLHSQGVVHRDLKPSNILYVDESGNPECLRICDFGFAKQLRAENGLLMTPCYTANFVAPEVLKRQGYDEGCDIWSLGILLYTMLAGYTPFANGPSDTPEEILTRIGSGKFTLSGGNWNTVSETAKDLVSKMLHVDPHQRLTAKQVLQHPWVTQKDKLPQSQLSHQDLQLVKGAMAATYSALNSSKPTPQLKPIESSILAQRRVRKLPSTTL
Sequence of Mitogen-activated protein kinase kinase kinase 1 (Q13233 whole entry): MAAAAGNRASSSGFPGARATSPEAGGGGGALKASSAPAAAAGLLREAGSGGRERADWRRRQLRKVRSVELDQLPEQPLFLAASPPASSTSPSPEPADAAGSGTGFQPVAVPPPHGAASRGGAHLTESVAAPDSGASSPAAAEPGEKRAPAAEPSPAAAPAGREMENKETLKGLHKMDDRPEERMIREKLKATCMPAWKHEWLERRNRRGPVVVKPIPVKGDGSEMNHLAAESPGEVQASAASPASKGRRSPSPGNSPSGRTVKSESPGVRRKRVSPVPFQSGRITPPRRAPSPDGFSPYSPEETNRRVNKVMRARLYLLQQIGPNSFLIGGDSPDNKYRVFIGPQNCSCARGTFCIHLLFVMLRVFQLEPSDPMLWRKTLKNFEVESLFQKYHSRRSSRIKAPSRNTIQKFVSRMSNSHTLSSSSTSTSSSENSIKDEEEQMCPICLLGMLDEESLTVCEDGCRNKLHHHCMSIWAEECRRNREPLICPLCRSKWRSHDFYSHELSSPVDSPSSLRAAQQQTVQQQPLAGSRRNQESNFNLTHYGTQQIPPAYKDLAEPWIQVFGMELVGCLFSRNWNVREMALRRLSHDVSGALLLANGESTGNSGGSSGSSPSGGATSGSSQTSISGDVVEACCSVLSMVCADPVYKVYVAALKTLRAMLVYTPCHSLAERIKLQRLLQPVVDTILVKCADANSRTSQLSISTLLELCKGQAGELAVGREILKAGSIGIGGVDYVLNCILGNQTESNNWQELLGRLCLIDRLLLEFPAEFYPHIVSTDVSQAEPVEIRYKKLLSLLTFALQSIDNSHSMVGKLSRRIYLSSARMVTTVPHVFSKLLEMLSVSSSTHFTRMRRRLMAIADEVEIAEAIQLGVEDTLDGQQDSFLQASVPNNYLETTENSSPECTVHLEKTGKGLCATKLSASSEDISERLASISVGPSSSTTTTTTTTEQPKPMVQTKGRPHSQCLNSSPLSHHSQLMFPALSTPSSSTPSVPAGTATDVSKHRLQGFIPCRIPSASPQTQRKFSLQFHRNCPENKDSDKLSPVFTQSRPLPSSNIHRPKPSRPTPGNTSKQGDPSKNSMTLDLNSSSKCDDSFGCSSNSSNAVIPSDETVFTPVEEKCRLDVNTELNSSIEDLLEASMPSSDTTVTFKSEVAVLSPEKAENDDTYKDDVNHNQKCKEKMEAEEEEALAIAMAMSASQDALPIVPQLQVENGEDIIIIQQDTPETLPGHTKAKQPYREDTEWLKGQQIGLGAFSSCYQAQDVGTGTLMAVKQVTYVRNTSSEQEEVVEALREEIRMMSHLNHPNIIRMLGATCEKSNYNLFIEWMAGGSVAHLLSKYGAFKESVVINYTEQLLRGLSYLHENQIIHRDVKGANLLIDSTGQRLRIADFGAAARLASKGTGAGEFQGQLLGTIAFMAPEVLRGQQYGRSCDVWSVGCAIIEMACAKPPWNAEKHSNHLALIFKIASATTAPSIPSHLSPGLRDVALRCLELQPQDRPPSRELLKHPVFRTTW

In the case of `CCOc1cc(N2CCC(O)CC2)ccc1Nc1ncc2c(n1)N(C)c1ccccc1C(=O)N2C`, the inhibition in assay [1] is 7.7%; in [2] it was 11.5%; in assay [3] it was 8%; in [5], -4.9%; in assay [6] it was 6.9%; in assay [7], 5.4%. Also, the inhibition in assay [8] is 13.3%; in assay [9], 16.2%; in assay [10], 20.9%. In addition, the IC50 (in [4]; on Ephrin type-B receptor 4; on RPS6KA1/RPS6KA2/RPS6KA3; in [11]; in assay [12]; in assay [13]) was above 50 µM each time. The outcome with HeLa was Active.

One may read the inhibition as the relative decrease from the control value, in per cent. For orientation: IC50 means the concentration that gives 50% inhibition. Low readings indicate greater potency, high ones weaker potency.

The values are drawn from ChEMBL document CHEMBL5661979, “Pharmacological inhibition of BMK1 suppresses tumor growth through promyelocytic leukemia protein” (Cancer Cell, 2010).
